From publication PMC11439047 (Nature Communications, 2024)
Positions count from the first letter of the chain named.

Assays:
[1] = target: T1, P2X1 receptor R139P (Homo sapiens, UniProt P51575, R139P); test: Calcium ion influx assay; type: cell-based; conditions: maximal α,β-methylene ATP
T1 sequence (P51575 1-399 R139P): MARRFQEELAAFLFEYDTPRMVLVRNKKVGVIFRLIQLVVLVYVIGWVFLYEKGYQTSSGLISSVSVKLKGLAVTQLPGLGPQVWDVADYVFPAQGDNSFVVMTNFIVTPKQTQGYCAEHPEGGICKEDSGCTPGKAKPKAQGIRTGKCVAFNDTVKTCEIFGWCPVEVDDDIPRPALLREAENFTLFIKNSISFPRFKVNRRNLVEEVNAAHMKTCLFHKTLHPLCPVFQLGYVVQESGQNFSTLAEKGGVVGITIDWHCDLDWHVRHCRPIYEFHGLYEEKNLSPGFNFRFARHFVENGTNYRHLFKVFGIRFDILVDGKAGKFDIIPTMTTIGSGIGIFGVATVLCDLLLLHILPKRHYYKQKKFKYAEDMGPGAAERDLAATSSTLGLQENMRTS

[2] = target: T1, P2X1 receptor R139P; test: Saturation radioligand binding with [3H]-α,β-methylene ATP
Procedure, shortened: (§1)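 Whole HEK293 Flp-In T-REx cells stably expressing receptor, tetracycline-induced (150 ng/ml, 2 days), 15,000 cells/well, washed in HEPES binding buffer pH 7.4 with Ca2+/Mg2+. Increasing [3H]-α,β-methylene ATP added, 3 h room temperature with gentle agitation; non-specific binding with 10 μM ATP. Ice-cold 0.9% NaCl washes, scintillation counting (CCPM). Specific binding fitted one-site; values above 300 nM termed not defined.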

[3] = target: T2, P2X1 receptor D170A (Homo sapiens, UniProt P51575, D170A); test: Saturation radioligand binding with [3H]-α,β-methylene ATP
T2 sequence (P51575 1-399 D170A): T1 sequence (P51575 1-399 R139P) with P139R, D170A

[4] = target: T3, P2X1 receptor E282A (Homo sapiens, UniProt P51575, E282A); test: Saturation radioligand binding with [3H]-α,β-methylene ATP
T3 sequence (P51575 1-399 E282A): T1 sequence (P51575 1-399 R139P) with P139R, E282A
Procedure, shortened: as §1

[5] = target: T4, P2X1 receptor S286A (Homo sapiens, UniProt P51575, S286A); test: as above
T4 sequence (P51575 1-399 S286A): T1 sequence (P51575 1-399 R139P) with P139R, S286A
Procedure, shortened: as §1

[6] = target: T5, P2X1 receptor F188L (Homo sapiens, UniProt P51575, F188L); test: as above
T5 sequence (P51575 1-399 F188L): T1 sequence (P51575 1-399 R139P) with P139R, F188L
Procedure, shortened: as §1

[7] = target: T6, P2X1 receptor E122A (Homo sapiens, UniProt P51575, E122A); test: Saturation radioligand binding with [3H]-α,β-methylene ATP
T6 sequence (P51575 1-399 E122A): T1 sequence (P51575 1-399 R139P) with E122A, P139R

- binding affinity compared to WT-P2X1 [2]: reduced
- binding affinity compared to WT-P2X1 [4]: similar
- binding affinity compared to WT-P2X1 [5]: comparable to that of WT-P2X1
- binding affinity compared to WT-P2X1 [6]: similar
SMILES: Nc1ncnc2c1ncn2[C@@H]1O[C@H](COP(=O)(O)CP(=O)(O)OP(=O)(O)O)[C@@H](O)[C@H]1O [α,β-methylene ATP]
- desensitisation rate compared to WT-P2X1 [1]: significantly slowed the desensitisation rate
- binding affinity compared to WT-P2X1 [3]: beyond the threshold that could be accurately measured
- binding affinity compared to WT-P2X1 [7]: beyond the threshold that could be accurately measured
